In ChEMBL document CHEMBL4177541, “Identification of Pyridinium with Three Indole Moieties as an Antimicrobial Agent” (J Nat Prod, 2017):
pIC50: −log10 of the molar value. ≈ marks a conversion by molar mass, not a printed value.

Experiments:
Bacillus cereus = test: Antimicrobial activity against Bacillus cereus incubated for 20 hrs by CLSI protocol based method; format: functional
Escherichia coli = test: Antimicrobial activity against Escherichia coli W3110 incubated for 20 hrs by CLSI protocol based method; format: functional; conditions: W3110, 20 h
Candida albicans = test: Antimicrobial activity against Candida albicans incubated for 24 hrs by CLSI protocol based method; format: functional
Staphylococcus aureus = test: Antimicrobial activity against methicillin-sensitive Staphylococcus aureus incubated for 20 hrs by CLSI protocol based method; format: functional
P388 = test: Cytotoxicity against mouse P388 cells assessed as reduction in cell viability by MTT assay; format: functional, cell-based
In short: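 P388 murine leukemia cells were maintained in DMEM with 10% FBS and penicillin-streptomycin. After compound exposure, MTT (15 μL of a 5.0 mg/mL solution) was added for 3 h. The supernatant was removed and formazan dissolved in DMSO. IC50 was derived.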

| Structure (SMILES) | MIC (Bacillus cereus) [µg/mL] | MIC (Escherichia coli) [µg/mL] | MIC (Candida albicans) [µg/mL] | MIC (Staphylococcus aureus) [µg/mL] | pIC50 (P388) |
| --- | --- | --- | --- | --- | --- |
| [Br-].c1cc[n+](CCc2c[nH]c3ccccc23)cc1 | > 100 | > 100 | 100 | > 100 | 4.28 |
| Brc1cc(Br)c[n+](CCc2c[nH]c3ccccc23)c1.[Br-] | > 100 | > 100 | 100 | > 100 | 4.12 |
| CC1(C)S[C@@H]2[C@H](NC(=O)[C@H](N)c3ccccc3)C(=O)N2[C@H]1C(=O)O [AMPICILLIN] | 0.063 (≈ 0.18 µM) | 4 (≈ 11.4 µM) | 100 (≈ 286 µM) | 0.5 (≈ 1.43 µM) |  |
| [Br-].c1ccc2c(CC[n+]3cccc(-c4c[nH]c5ccccc45)c3)c[nH]c2c1 | 25 | > 100 | 100 | 50 | 4.30 |
| [Br-].c1ccc2c(CC[n+]3cc(-c4c[nH]c5ccccc45)cc(-c4c[nH]c5ccccc45)c3)c[nH]c2c1 | 0.78 | > 100 | 12.5 | 1.56 | 6.00 |
